# KCNQ1 inh = inhibitors of human KCNQ1 channel, primary screen, cell-based, thallium flux, high-throughput. hit rate 1.3% among 310,000. CHO-K1 KCNQ1, FluxOR thallium flux fluorescence; hits give high values. B-score at 10 µM;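 active means compounds whose thallium flux B-score, printed positive for inhibition, exceeds three library SD while starting fluorescence stays within three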;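 further: channel opened by potassium depolarization with thallium stimulus after 20 min compound exposure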
# hERG rescue = hERG rescue from dofetilide block, primary screen, cell-based, CHO-hERG, FluxOR thallium flux, dofetilide IC70. dofetilide IC70 present. activation (rescue from dofetilide block), less the hit threshold, % at 10 µM. hit rate 0.51% among 310,000;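 active means activation above the mean of controls blocked by dofetilide plus 5 SD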;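 further: thallium influx through hERG after potassium depolarization seen as dye fluorescence rise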
# KCNK9 block = KCNK9 potassium channel inhibitors, primary screen, HEK293 cells, thallium flux; Potassium channel subfamily K member 9 (Homo sapiens), Q9NPC2; FluxOR thallium flux fluorescence; hits give low values; B-score at 10 µM; hit rate 1.2% among 310,000;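 active means ratio B-score over 3 SD below the library mean, with starting fluorescence within 5 SD of its mean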;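 further: negative B-score means less thallium flux so channel inhibition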
# KCNK3 block = human KCNK3 channel inhibitors, primary screen, CHO cells, FluxOR thallium flux, B-score; Potassium channel subfamily K member 3 (Homo sapiens), O14649; FluxOR fluorescence; hits give low values; B-score at 10 µM; hit rate 0.84% among 340,000; AID 602410, 2012;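 active means B-score under library mean minus 4 SD, starting fluorescence ratio at most library mean plus 5 SD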;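 further: more negative B-score means stronger inhibition of thallium flux through KCNK3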
# Target sequence (O14649 whole entry, looked up): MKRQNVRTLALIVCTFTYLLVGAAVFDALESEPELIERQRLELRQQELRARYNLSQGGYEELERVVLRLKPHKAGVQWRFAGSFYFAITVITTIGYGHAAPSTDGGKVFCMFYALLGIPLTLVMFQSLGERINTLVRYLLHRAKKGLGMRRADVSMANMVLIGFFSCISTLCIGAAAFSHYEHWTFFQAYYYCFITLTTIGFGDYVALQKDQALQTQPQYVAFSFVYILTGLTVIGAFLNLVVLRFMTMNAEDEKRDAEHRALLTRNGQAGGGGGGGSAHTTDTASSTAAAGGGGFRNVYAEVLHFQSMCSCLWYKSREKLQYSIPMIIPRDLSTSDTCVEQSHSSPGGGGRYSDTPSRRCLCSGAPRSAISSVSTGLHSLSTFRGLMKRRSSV
# KCNQ1 pot = potentiators or activators of KCNQ1 channel, primary screen, cell-based, thallium flux, high-throughput; Potassium voltage-gated channel subfamily KQT member 1 (Homo sapiens), P51787; hit rate 0.35% among 310,000; CHO-K1 KCNQ1, thallium flux FluxOR fluorescence; hits give high values; B-score at 10 µM;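 active means fluorescence ratio B-score, a plate-corrected score, at least three library SD, with initial intensity B-score within 5 SD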
#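 Material: CHO-K1 cells stably expressing KCNQ1. Medium: assay buffer for compound exposure, DMSO matched across wells. Reagent: K+/Tl+ depolarizing stimulus. Compound dosing: single-concentration screen. Times: 37 °C overnight plating, 90-min dark dye load, 20-min compound pretreatment. Technique: FluxOR Tl+ flux fluorescence.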
# Starred values were filed as active, the others as inactive; i = inactive; / = no result given. Shown are actives, neighbours in structure and some others; about 3.1% of the full set was active somewhere.
SMILES,KCNQ1 inh,hERG rescue,KCNK9 block,KCNK3 block,KCNQ1 pot
CC(=NC1CCCC1)c1c(C)[nH]n(-c2nc3ccccc3s2)c1=O,i,6.2*,i,i,i
CCNc1ccc(S(=O)(=O)NCCN(C)C)cc1[N+](=O)[O-],i,-3,i,i,i
CCOC(=O)c1[nH]c2ccc(Cl)cc2c1NC(=O)/C=C/c1ccc2c(c1)OCO2,i,-10,i,i,i
Cc1ccc(C)c(N2CCN(C(=O)CCc3nc(-c4ccccc4C)no3)CC2)c1,/,/,/,-9.2*,/
Cc1ccc(-n2cccc2C(=S)N=P(N(C)C)(N(C)C)N(C)C)cc1,i,-11,-7.6*,i,i
COc1ccc(OC)c(C2Nc3ccccc3NC3=C2C(=O)CC(C)(C)C3)c1 (stereo unspecified),i,-3,i,i,i
CC(C)NC1=C(Cl)C(=O)c2ccccc2C1=O,i,4.9*,i,i,i
CCOc1ccc(CNC(=O)Cn2ccc3cc(S(=O)(=O)N4CCCC4)ccc32)cc1,i,-5,i,i,i
Cc1ccc(NS(=O)(=O)c2cc(C(=O)Nc3cccc([N+](=O)[O-])c3)ccc2C)cc1,i,-3,-6.8*,i,i
Cc1cc(C)c(C)c(C(=O)C(=O)c2ccccc2)c1,/,/,/,i,/
Clc1nc(CN2CCOCC2)nc2sc3c(c12)CCC3,i,-8,i,i,i
COc1ccc(NC(=O)C(=O)NNC(=O)COc2ccc(Cl)cc2)c(OC)c1,i,16*,i,i,69*
COc1ccc(CCC(C)Nc2cccc(F)c2)cc1 (stereo unspecified),i,-8,-6.6*,i,i
O=C(CCCCC(=O)Nc1ccccc1Cl)Nc1ccccc1Cl,i,-7,i,i,i
Cc1cccn(Cc2c(F)cccc2Cl)c1=O,i,-4,i,i,i
O=C(NNC(=O)c1ccncc1)NC1CCCCC1,i,8.7*,i,i,i
CC(=O)C1=C(C)NC(SCC(=O)c2ccccc2)=C(C#N)C1c1ccco1 (stereo unspecified),i,0,i,/,i
O=C(CSc1c(Cl)cccc1Cl)N1CCC(c2nc3ccccc3s2)CC1,i,-6,i,i,i
O=[N+]([O-])c1cccc(Oc2cnccn2)c1,i,-4,i,i,i
CCN1C(=O)/C(=C\c2cn(-c3ccccc3)nc2-c2cccnc2)SC1=S,i,-10,i,i,i
CCOC(=O)c1sc2nc(Cc3ccc(Cl)cc3)[nH]c(=S)c2c1C,i,75*,i,i,46*
COc1ccc(/C=C2\SC(=O)N(CC(=O)NC3CCS(=O)(=O)C3)C2=O)cc1 (stereo unspecified),i,-8,i,i,i
CCCCCc1ccc(OCCCC[n+]2ccc(C)cc2)c(CCCCC)c1,11*,-27,-7.2*,i,i
Cc1ccc(NC(=O)COc2ccccc2C(=O)NCCN(C)C)cc1,i,6.9*,i,/,i
COC(=O)c1ccc(Oc2nc(Nc3ccc(C)c(C)c3)nc(N(C)C)n2)cc1,6*,-14,i,i,i
SMILES,KCNQ1 inh,hERG rescue,KCNK9 block,KCNK3 block,KCNQ1 pot
NC(=O)CC(NC(=O)c1ccc(Br)cc1)c1ccc(N2CCN(c3ccccc3)CC2)c([N+](=O)[O-])c1 (stereo unspecified),i,-7,i,i,i
Cc1sc2nc(CN3CCN(c4ccc(O)cc4)CC3)[nH]c(=O)c2c1C,i,-4,i,i,i
COc1ccc2c(C)cc3n[nH]c(=S)n3c2c1,i,-13,i,i,i
Brc1ccccc1OCCCCn1cnc2ccccc21,8*,-21,i,i,i
Cc1cc(N/N=C/c2cccc(Cl)c2)nc(-n2nc(C)cc2C)n1,i,-9,-8*,i,i
CCN(CC)C(=O)CSC1=N/C(=C/c2ccco2)C(=O)N1c1ccc(OC)c(Cl)c1,i,-4,i,i,i
Cc1ccc2c(cnn2C(=O)CCC(=O)N2CCCCC2)c1,i,-7,i,i,i
Cc1c(C(=O)N(C)C(C)c2ccccn2)oc2c(F)cccc12 (stereo unspecified),i,-4,i,i,i
Cc1ccc(CNC(=O)C(N=C2NS(=O)(=O)c3ccccc32)C(C)C)cc1 (stereo unspecified),/,/,/,i,/
Cc1nn(C)c(NC(=O)c2ccccc2Cl)c1Cl,i,-1,i,i,i
Cc1ccc(-n2nc3ccc(N)cc3n2)c(C)c1,i,7.0*,i,i,i
CCOC(=O)c1cnc(SC)nc1Sc1ccccc1Cl,6*,-10,i,i,i
COc1cc(/C=C2/OC(=O)c3cc([N+](=O)[O-])ccc32)cc(OC)c1OC,i,11*,i,i,i
O=S(=O)(NC(=S)NC1CCCCC1)c1ccc(Cl)cc1,i,5.5*,i,i,i
CCC(CC)C(=O)OCC(=O)Nc1cccc(S(=O)(=O)N(C)c2ccccc2)c1,i,-10,-7.2*,i,i
Cc1ccc(S(=O)(=O)Nc2ccc(O)c3ccccc23)c(C)c1,i,9.0*,i,i,i
CNC(=O)/C(C#N)=C/c1c(N2CCN(c3cccc(Cl)c3)CC2)nc2c(C)cccn2c1=O,i,-5,i,i,i
CCCCCCOC(=O)C[N+](C)(C)CCOC1CC2CCC1(C)C2(C)C (stereo unspecified),9*,-29,i,i,i
S=C(Nc1ccc(Br)cc1)NC1CCCC1,i,-4,i,i,i
CCOC(=O)C1=C(C)Nc2sc(C(=O)c3ccc(OC)cc3)c(N)c2C1c1ccc(C(=O)OC)cc1 (stereo unspecified),i,-10,-6.7*,i,i
CC(C)[C@H](NC(=O)OC(C)(C)C)c1nnc(SCC(=O)Nc2ccc(Br)cc2)o1,6*,-19,i,i,i
c1csc(-c2nc3ccccn3c2NC2CCCCC2)c1,i,-7,i,i,i
COc1ccccc1NC(=O)C1CCN(S(=O)(=O)c2cccc3nonc23)CC1,i,-10,i,i,i
